ERAP1 HTS inh: human ERAP1 aminopeptidase inhibitors, primary screen, biochemical, single point, plate reader; 340,000 compounds, 0.15% hits; recombinant ERAP1, Leu-AMC fluorescence, 60 min; AID 652197, 2013; Endoplasmic reticulum aminopeptidase 1 (Homo sapiens), Q9NZ08; inhibition, % at 10.7 µM;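 active means mean replicate inhibition of at least 30%, or all replicates individually reaching that 30% level; inactive means mean below 30% and not every replicate reaching it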;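 further: 0% = neutral control wells and 100% = L-leucinethiol positive control wells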
Target sequence (Q9NZ08 whole entry, looked up): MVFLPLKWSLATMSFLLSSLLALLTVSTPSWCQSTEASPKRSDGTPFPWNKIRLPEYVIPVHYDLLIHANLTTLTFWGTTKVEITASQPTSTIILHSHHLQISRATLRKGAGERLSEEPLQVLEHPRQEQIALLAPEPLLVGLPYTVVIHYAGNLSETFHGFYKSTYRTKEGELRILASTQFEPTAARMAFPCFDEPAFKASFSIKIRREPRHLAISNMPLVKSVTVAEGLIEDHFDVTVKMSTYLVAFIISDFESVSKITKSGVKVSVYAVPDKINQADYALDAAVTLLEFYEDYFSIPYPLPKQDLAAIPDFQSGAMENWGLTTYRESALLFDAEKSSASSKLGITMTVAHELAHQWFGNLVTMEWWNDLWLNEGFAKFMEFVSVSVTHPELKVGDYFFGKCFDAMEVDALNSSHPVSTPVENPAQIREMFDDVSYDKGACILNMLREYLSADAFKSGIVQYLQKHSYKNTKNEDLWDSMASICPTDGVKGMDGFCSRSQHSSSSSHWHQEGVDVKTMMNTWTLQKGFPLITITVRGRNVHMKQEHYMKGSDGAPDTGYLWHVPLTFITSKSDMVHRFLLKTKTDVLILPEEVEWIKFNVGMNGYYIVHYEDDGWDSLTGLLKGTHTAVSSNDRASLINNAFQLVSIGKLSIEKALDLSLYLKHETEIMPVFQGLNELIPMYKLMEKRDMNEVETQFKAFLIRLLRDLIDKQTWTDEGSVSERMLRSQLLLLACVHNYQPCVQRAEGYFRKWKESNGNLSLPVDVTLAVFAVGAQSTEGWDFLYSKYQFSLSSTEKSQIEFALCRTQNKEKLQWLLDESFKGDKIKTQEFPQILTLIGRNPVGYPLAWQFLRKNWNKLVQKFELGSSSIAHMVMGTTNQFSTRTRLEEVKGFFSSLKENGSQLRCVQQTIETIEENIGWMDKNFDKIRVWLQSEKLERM
FGF22 binding: binders of human FGF22 protein, primary screen, FGF22 synaptogenesis inhibitor project, biophysical, thermal shift, single point | recombinant FGF22 thermal shift, SYPRO orange fluorescence; percent of sucrose octasulfate shift, DMSO zero | activity (Tm shift, normalised), % at 9.99 µM | 340,000 compounds, 1.5% hits;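 active means mean Tm shift, scaled 0 neutral to 100 positive control, at about 1.3% or above, every replicate too, limit read from the data; inconclusive means no clear call, values can overlap the other calls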
Env fusion inh: inhibitors of HIV-1 Env-driven cell-cell fusion, primary screen, HeLa-JRFL effector, CEM21 target cells, luciferase; inhibition, % at 12.3 µM; 360,000 compounds, 1.1% hits;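 active means mean replicate inhibition score of at least 50 and every replicate individually at or above 50; inconclusive means only one of the two criteria met; inactive means mean below 50 and not all replicates reaching 50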;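 further: 0% = plate neutral controls and 100% = maraviroc near 300 nM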
Ecoli rRNA inh: reduced GFP signal of wild-type E. coli, primary screen, bacterial rRNA inhibitor project, GFP/RFP fluorescence, OD600, single point | 350,000 compounds, 1.6% hits | GFP signal change (wild-type ribosome), % (test concentration not listed) | AID 720706, 2013 | E. coli WT GFP vs humanized-ribosome RFP mutants, 24 h; stronger effect = lower value; DMSO median 0, no signal -100;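 active means significant combined selectivity score with lowered wild-type GFP, culture density cut under 30%, mutant RFP and density less affected; inactive means any of these conditions unmet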
PGC1a acetyl inh: inhibitors of PGC1a acetylation signal, primary screen, cell-based, U2OS, AlphaScreen, inhibitor mode. AID 651687, 2012. 350,000 compounds, 0.17% hits. inhibition, % at 15.6 µM. AlphaScreen anti-acetyl-lysine; with virally co-expressed GCN5 acetyltransferase;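 active means every replicate shows inhibition of at least 40%; inconclusive means mean inhibition at least 40% but some replicate below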;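 further: 0% = neutral control wells and 100% = positive control wells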
Cneo AK release: Cryptococcus neoformans cell lysis inducers, primary screen, AK release luminescence, single concentration; C. neoformans lysis, adenylate kinase release luminescence, 4 h; normalised: neutral wells 0, clomiphene wells 100; lysis activity, % at 15 µM; 360,000 compounds, 0.2% hits;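 active means mean lysis activity across replicates of at least 80%, whatever share of replicates individually reach that level; inactive means mean lysis activity below 80%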
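Material: C. neoformans cells | Amount: Yeast cell density of 5 × 10^6 cells/mL | Medium: Fresh YPD growth medium | Dosing: Single dose | Times: Static 4 h at 37 °C with compound, 1 h detection | Detection: AK luminescence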
AID977621: growth inhibition of wild-type GFP E. coli, dose response, H69 mutant RFP, cherry-pick | activity change, negative = inhibition at 50 µM | 1,900 tested, under 10 active | E. coli wild-type GFP strain growth, fluorescence, 24 h | shares compounds with Ecoli rRNA inh;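 active means Wild-type ribosome reporter drop at least double the humanized mutant ribosome reporter drop, growth loss under a set limit; inconclusive means no clear call, values can overlap the other calls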;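 further: wild-type GFP and H69 mutant RFP strains grown together 50/50 in each well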
AID977628: E. coli growth inhibition, wild-type GFP versus h24 humanized RFP strain, dose response, h24 mutant RFP vs wild-type GFP, cherry-pick | activity change, negative = inhibition at 50 µM | E. coli WT GFP strain growth, fluorescence, 24 h | AID 977628, 2014 | 1,900 tested, under 10 active | shares compounds with Ecoli rRNA inh;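 active means compound lowering the normal-ribosome reporter at least twice as much as the humanized-ribosome reporter, growth loss under a set limit; inconclusive means no clear call, values can overlap the other calls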;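 further: wild-type GFP and h24 humanized RFP strains co-cultured 1 to 1 per well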
* marks the source's active call; other numbers are inactive results; ? = inconclusive; . = no result given; [ ] = dose if it differs, or a comment. Compounds with a hit are over-represented: about 3.5% of the library has one in this group of screens.

SMILES	ERAP1 HTS inh	FGF22 binding	Env fusion inh	Ecoli rRNA inh	PGC1a acetyl inh	Cneo AK release	AID977621	AID977628
CC(=O)c1ccc(S(=O)(=O)Nc2ccc(C(=O)NC3CC3)cc2)cc1	3	0	-4	3	-1	-1	.	.
O=C(Nc1ccc(C(=O)Oc2ccccc2)c(O)c1)c1ccccc1	8	0	-13	-16	.	.	.	.
O=C(/C=C/c1ccccc1)N(Cc1cccs1)C1CCS(=O)(=O)C1 (stereo unspecified)	13	0	15	-13	8	-6	.	.
CC(=O)N1CCOc2ccc(S(=O)(=O)N(C)c3ccc(C)cc3)cc21	0	0	-5	-21*	-20	6	-13	.
Cc1cc(C)c(OCCN(C)Cc2ccccc2)c(Br)c1	2	0	-9	-23*	.	.	4.1	-8.3
CCN(CC)C(=O)c1ccc(COc2ccccc2Cl)o1	-1	0	-4	-20*	.	.	1.5	-6.9
Cc1cc(/C=C(\C#N)C(=O)NCc2cccs2)c(C)n1-c1ccc([N+](=O)[O-])cc1	-3	0	.	-8	-5	2	.	.
Cc1noc(C)c1NC(=O)N(C)C[C@@H]1OCCCC[C@@H](C)Oc2ccc(NC(=O)Nc3ccc4c(c3)OCO4)cc2C(=O)N([C@H](C)CO)C[C@@H]1C	-1	0	-3[16.7 µM]	1	20	1	.	.
CC(C)Cn1c(=O)c2ccccc2c2ccccc2c1=O	-4	0	.	-28*	-7	-1	-5.1	.
CC(C)NC(=O)Nc1cccc2c1O[C@H](CN(C)S(=O)(=O)c1cccs1)[C@H](C)CN([C@@H](C)CO)C2=O	.	.	-47[16.7 µM]	1	9	.	.	.
C[C@@H]1CN([C@@H](C)CO)C(=O)c2cc(NS(=O)(=O)c3ccccc3)ccc2O[C@@H](C)CCCCO[C@H]1CN(C)C(=O)Nc1ccc(C(F)(F)F)cc1	1	0	.	1	-10	.	.	.
CC(C)CCN1CCN(Cc2ccc3nsnc3c2)CC1CCO (stereo unspecified)	.	.	-5	.	.	.	.	.
Cc1cc(-c2ccc(C)c(S(=O)(=O)NCC3CCN(Cc4ccccc4F)CC3)c2)on1	-5	0	-2	-16*	-17	-1	-9	-6.6
COc1ccc(OC)c(NC(=O)Cn2cc(C(=O)c3ccco3)c3ccccc32)c1	.	.	7	.	-8	-2	.	.
Cc1cccc(Oc2ccc(NC(=O)c3ccccc3C(=O)O)cc2)c1	.	0	-5	-23*	5	-3	-17	?
CCN1CCN(Cc2nc3c(c(=O)n(C)c(=O)n3C)n2Cc2cccc3ccccc23)CC1	3	0	.	15	.	.	.	.
Cc1ccc(NC(=O)CCCSc2ccccc2)cc1S(=O)(=O)N1CCOCC1	-3	0	13	-24*	0	-1	-19	.
CC(=O)N[C@@H]1CC[C@@H](CC(=O)NCC2CCCCC2)O[C@@H]1CO	-3	0	-17[16.7 µM]	0	3	60	.	.
CN(c1ccccc1)S(=O)(=O)c1ccc(C(=O)NNC(=O)c2ccccc2)cc1	5	0	.	2	-3	-1	.	.
COc1ccc(CCN=C(N)Nc2nc(C)cc(C)n2)cc1	-5	42	8	-2	-2	4	.	.
C[C@H](CO)N1C[C@H](C)[C@@H](CN(C)Cc2ccccc2)Oc2ccc(N(C)C)cc2CC1=O	0	-1	9[16.7 µM]	1	-23	1	.	.
C[C@@H](O)C#Cc1cnc2c(c1)C(=O)N([C@@H](C)CO)C[C@H](C)[C@H](CN(C)CC1CCOCC1)O2	2	0	-7[16.7 µM]	0	9	-2	.	.
Cc1ccc(/C=N/NC(=O)CN2C(=O)CSc3ccccc32)o1	8	0	1	17	.	.	.	.
CCOCCCNC(=O)C(NC(=O)c1ccccn1)c1ccc(C)cc1 (stereo unspecified)	.	.	.	.	0	2	.	.
O=C(CCNC(=O)c1ccccc1)Nc1ccc(Cl)c(S(=O)(=O)N2CCCCC2)c1	-3	0	.	-41*	-14	0	-16	.
SMILES	ERAP1 HTS inh	FGF22 binding	Env fusion inh	Ecoli rRNA inh	PGC1a acetyl inh	Cneo AK release	AID977621	AID977628
COc1ccc(S(=O)(=O)N[C@@H]2CC[C@H](CC(=O)NCCc3ccncc3)O[C@H]2CO)cc1	2	1	-6[16.7 µM]	4	-6	-1	.	.
COc1ccc(N(CCC(=O)O)S(=O)(=O)c2ccc(C)cc2C)cc1	5	0	2	-17*	.	.	3.8	-9.3
O=C(Nc1ccc2nc(-c3ccccc3)[nH]c2c1)c1cccs1	-1	0	.	-32*	-12	-2	-9	.
Cc1cc(-c2nc(-c3ccc(C(C)(C)C)cc3)no2)no1	.	0	-75	-4	5	-2	.	.
Cn1c(=O)c2c(nc(N3CCOCC3)n2C/C=C/c2ccccc2)n(C)c1=O	-2	0	-4	-18*	15	0	-9.2	-11
S=c1nc(-c2cc(Cl)cc(Cl)c2)[nH][nH]1	-2	0	9	-17*	.	.	-14	?
CCOc1ncccc1C(=O)NCc1cccc(OC)c1	.	.	9	.	18	1	.	.
O=c1c2ccc(F)cc2sn1-c1ccccc1	.	0	35	-45	.	-1	.	.
CC(NC(=O)c1c(N)[nH]c(C(=O)c2ccccc2)c1-c1ccccc1Br)c1cccc2ccccc12 (stereo unspecified)	0	0	-18	-26*	.	.	4.6	-3
O=C(NCc1ccc(Cl)cc1)c1csc(-c2cccnc2)n1	-2	0	21	-37*	15	.	?	.
Cn1nnnc1SCC(=O)Nc1cc(S(=O)(=O)N2CCCC2)ccc1Cl	-3	0	9	5	0	.	.	.
COc1ccccc1-c1nn(-c2ccccc2)cc1C(=O)N1CCc2ccccc2C1	2	0	.	-14	-14	-1	.	.
COc1ccc(C(=O)COc2ccc(F)cc2)c(O)c1	-2	0	-30	-21*	-8	-3	0.44	-8.9
CC(C)[C@@H]1CC[C@@H](C)C[C@H]1O	0	0	22	-14*	-7	-1	-8.1	?
Cc1cc(=O)[nH]c(CN2CCC(c3ccccc3)CC2)n1	2	0	21	6	-4	.	.	.
COc1cc(OC)cc(C(=O)Nc2ccc(C(=O)Nc3ccccc3OC)cc2)c1	0	0	36	-22*	-10	0	0.97	?

Screening results deposited in PubChem by Broad Institute.
